Screening data from PubChem.
MEKK3 PB1 HTS = modulators of MEKK3-MEK5 PB1 binding, primary screen, biochemical, wildtype MEKK3, multiplex bead flow cytometry, Alexa488-MEK5 | Mitogen-activated protein kinase kinase kinase 3 (Homo sapiens), Q99759 | binding response (% of control), % at 10 µM | hit rate 1.4% among 290,000 | bead-based flow cytometry, Alexa488-MEK5 binding to MEKK3; actives lie on both sides; 0 = blocked by unlabeled MEK5, 100 = vehicle;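 active means binding response more than 3 SD above or below the average of its plate-row segment, actives on both sides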;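 further: Alexa488 bead fluorescence after subtracting the streptavidin-only scavenger bead signal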
MEKK2wt PB1 HTS = modulators of MEK5 binding to wildtype MEKK2, primary screen, biochemical, multiplex bead flow cytometry, Alexa488-MEK5. Mitogen-activated protein kinase kinase kinase 2 (Homo sapiens), Q9Y2U5. Alexa488-MEK5 binding to MEKK2 WT; actives lie on both sides. binding response (% of control), % at 10 µM. hit rate 1.1% among 290,000. AID 1531, 2009; in the data active means binding response below about 67% or above about 130%
ABCB1 inh = ABCB1 efflux pump inhibitors, primary screen, cell-based, multiplex, flow cytometry, ABCG2 counter-screen; CCRF-Adr cells, JC-1 efflux; inhibition, % at 6.6 µM; hit rate 0.067% among 190,000; ATP-dependent translocase ABCB1 (Homo sapiens), P08183; in the data active means inhibition above about 40%;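 further: 0% = vehicle and 100% = reference inhibitor; higher value means more JC-1 retained so stronger ABCB1 efflux block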
ABCG2 inh = ABCG2 efflux pump inhibitors, primary screen, multiplex with ABCB1, IgMXP3 cells, flow cytometry. hit rate 0.1% among 190,000. Broad substrate specificity ATP-binding cassette transporter ABCG2 (Homo sapiens), Q9UNQ0. JC-1 efflux. inhibition, % at 6.6 µM;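 active means inhibition above 80%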;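 further: 0% = DMSO and 100% = nicardipine control wells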
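Assay system – ABCG2 IgMXP3 and barcoded ABCB1 CCRF-Adr cell mix · Input – 3 million cells/mL in well · Reagent – JC-1 fluorescent substrate · Compound – single test compound dose, 6.6 µM final · Timing – 10 min exposure at 25 °C with rotation, no wash · Detection – flow cytometry of retained JC-1 fluorescence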
WT yeast gro inh = growth inhibition of WT strain, primary screen, mitochondrial fusion inhibitor project, WT and mutant strains, chemical genetic | mitochondrial fusion phenotypic screen | inhibition, % at 10 µM | hit rate 2.1% among 190,000; in the data active means inhibition above about 58%; tested in S. cerevisiae
MEKK2mut PB1 HTS = MEK5 binding signal on mutant MEKK2 PB1, primary screen, biochemical, multiplex bead flow cytometry, Alexa488-MEK5; Alexa488-MEK5 binding to MEKK2 mutant; percent response, % at 10 µM; hit rate 0.35% among 290,000; AID 1530, 2009; in the data active means percent response above about 24%, passing the limit was not always enough
* hit, by the source's call; x = no result given. This is a sample that favours compounds with a hit; in the whole collection about 3.5% have one here.

SMILES	MEKK3 PB1 HTS	MEKK2wt PB1 HTS	ABCB1 inh	ABCG2 inh	WT yeast gro inh	MEKK2mut PB1 HTS
O=C(Nc1cccc([N+](=O)[O-])c1)C1COc2ccccc2O1 (configuration not stated)	104	101	x	x	x	10
Cc1ccc2nc(N(CCCN(C)C)C(=O)c3cc4ccccc4oc3=O)sc2c1	104	117	2	13	7	1
Cc1ccc2c(c1)c1c3n2CCCN(Cc2ccccc2)C3CCC1 (configuration not stated)	97	113	x	x	81*	3
Cc1cc(C)nc(NC(=O)c2ccc(Cl)c([N+](=O)[O-])c2)n1	87	95	x	x	x	-2
O=C(Nc1ccccn1)c1cc(-c2cccc(Cl)c2)nc2ccccc12	103	107	3	39	65*	3
COc1ccc(C(=O)C(Sc2nnc(C)c(=O)[nH]2)c2ccc(OC)cc2)cc1 (configuration not stated)	87	84	x	x	x	-12
CCOC(=O)C1C(=O)C=C(c2ccc(Br)cc2)CC1c1ccco1 (configuration not stated)	102	105	1	6	62*	1
O=C(Cn1sc2ccccc2c1=O)N1CCN(C(=O)c2ccco2)CC1	102	104	x	x	x	5
O=c1c2c(nc3n1CCCCC3)-c1ccccc1CC21CCCCC1	97	96	0	4	78*	3
O=C(/C=C/c1ccc2c(c1)OCO2)N1CCN(c2n[nH]c(=O)[nH]c2=O)CC1	94	95	x	x	x	-6
Cc1nn(-c2ccccc2)c(N)c1N=Nc1cccc(S(=O)(=O)N2CCOCC2)c1	107	102	x	x	x	9
Oc1ccc(-c2nc3ccccc3s2)c(O)c1	93	-2.0*	x	x	x	2
CC1N(C)c2cc(NC(=O)c3ccco3)c(P(=O)(Nc3ccc([N+](=O)[O-])cc3)N3CCOCC3)cc2C1(C)C (configuration not stated)	104	85	3	6	11	-3
Cc1cc(C(C)(C)C)oc1C(=O)N(CC(=O)NC1CCCC1)Cc1ccccc1Cl	104	99	3	2	64*	8
CCCc1cc(=O)[nH]c(/N=C(/NC(=O)c2ccccc2)Nc2ccc3c(c2)OCCO3)n1	113	114	x	x	x	9
COc1ccc(C2=NN(C(=O)c3cccs3)C(c3ccccc3OC)C2)cc1OC (configuration not stated)	99	91	11	27	67*	-3
Cc1ccc(OCC(=O)N/N=C/c2cccc3cccnc23)cc1	99	101	x	x	x	2
CCOC(=O)c1c(CC(C)C)csc1/N=C/C1C(=O)CCCC1=O	97	95	3	9	-1	-3
COc1nc(SC)nc(Cl)c1Cc1ccc(OC(C)C)cc1	99	100	1	2	59*	-2
O=C(/C=C/c1ccco1)Nc1ccccc1N1CCCCC1	103	100	1	10	70*	-3
Cc1c(OCc2ccccc2)cccc1OCc1ccccc1	93	98	2	15	66*	3
COCCC(=O)N1CCC(Oc2ccc(C(=O)N3CCC[C@H]3CO)cc2)CC1	100	100	x	x	x	2
N#CCC(=O)N/N=C/c1ccc(Sc2nc3ccccc3s2)o1	107	105	0	2	1	2
Cc1ccc(C(C)C)c(OCc2nn(CC(=O)c3ccc(Cl)cc3)c3[n+]2CCCCC3)c1	91	192*	0	2	38	18
C=CCN(CC=C)c1nc2ccccc2nc1C(C#N)C(=O)OCCOC (configuration not stated)	104	101	1	1	59*	8
O=C(CCSCc1ccccc1Cl)N1CCN(c2cccc(Cl)c2)CC1	119	118	0	3	61*	10
